The results in this text go back to ChEMBL document CHEMBL1914423, “New imidazo[2,1-b]thiazole derivatives: synthesis, in vitro anticancer evaluation, and in silico studies” (Eur J Med Chem, 2011).

A short description of the experiment: Antiproliferative activity against human A375P cells after 48 hrs by MTT assay. Type of experiment: functional, cell-based. The essentials: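 A375P cells in DMEM with 10% FBS at 37 °C, 5% CO2. Seeded at 5×10³ cells/well, held 24 h, then treated with 12-point 3-fold serial dilutions for 48 h. Viability by MTT reduction. IC50 values are means of triplicate experiments.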

Each structure is given as a SMILES string.

As to `CNC(=O)c1cc(Oc2ccc(NC(=O)Nc3ccc(Cl)c(C(F)(F)F)c3)cc2)ccn1` [SORAFENIB], half-maximal inhibition (IC50) required 5.6 µM.
For `COc1cccc(-c2nc3sccn3c2-c2ccnc(NCCNC(=O)Nc3cc(C(F)(F)F)cc(C(F)(F)F)c3)n2)c1` the value was 4.3 µM.
